High-throughput results as filed in PubChem BioAssay.
NPY1 pot ag: potentiators or agonists of human neuropeptide Y receptor Y1; P25929; NPY-Y1 expressing cells, potentiator/agonist activation; activation, % at 3.6 µM; 220,000 compounds, 0.37% hits; in the data active = activation above about 33%, passing the limit was not always enough;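 also: cells stimulated with NPY at EC10 then isoproterenol at EC100; 0% = low agonist plus stimulus and 100% = saturating agonist plus stimulus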
Target sequence (P25929 whole entry, looked up): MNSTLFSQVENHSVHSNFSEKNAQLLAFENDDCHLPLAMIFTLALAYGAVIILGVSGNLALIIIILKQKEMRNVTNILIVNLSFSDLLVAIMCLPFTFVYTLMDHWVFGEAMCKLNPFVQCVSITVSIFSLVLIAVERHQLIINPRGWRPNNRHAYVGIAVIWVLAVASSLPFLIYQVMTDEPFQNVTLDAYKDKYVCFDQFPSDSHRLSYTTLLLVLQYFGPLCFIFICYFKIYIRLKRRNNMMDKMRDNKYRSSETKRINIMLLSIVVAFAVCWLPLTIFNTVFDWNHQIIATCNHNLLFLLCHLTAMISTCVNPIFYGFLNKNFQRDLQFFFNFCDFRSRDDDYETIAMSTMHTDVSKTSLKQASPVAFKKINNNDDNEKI
NPY Y2 blocker: NPY-Y2 (human) receptor antagonism | P49146 | NPY-Y2 expressing cells, antagonist mode | inhibition, % at 2.7 µM | 140,000 compounds, 0.99% hits; in the data active = inhibition above about 17%;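 also: 0% = vehicle with agonist challenge and 100% = reference antagonist with challenge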
NPY-Y2 PAM-ag: potentiators or agonists of human neuropeptide Y receptor Y2; cells expressing NPY-Y2, potentiator/agonist read-out; AID 1359; activation, % at 3.6 µM; 220,000 compounds, 0.45% hits; P49146; in the data active = activation above about 27%;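 also: cells stimulated with NPY near EC25 plus isoproterenol at EC100; 0% = vehicle plus submaximal agonist and 100% = vehicle plus saturating agonist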
S1P4 antagonist: antagonists of human S1P4 receptor. O95977. S1P4-expressing cells, antagonist mode, reporter read-out. inhibition, % at 4.98 µM. 220,000 compounds, 0.26% hits. AID 1510; in the data active = inhibition above about 29%;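 also: 0% = wells stimulated with agonist and 100% = vehicle wells without agonist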
NPY Y1 blocker: antagonists of human neuropeptide Y receptor Y1. inhibition, % at 3.6 µM. 200,000 compounds, 1% hits. AID 1040. P25929. HEK293-CNG Y1 cells, membrane potential fluorescence; NPY at EC95, then isoproterenol;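 active = inhibition above the campaign mean inhibition of all tested compounds plus 3 SD, cut at about 20% in these data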;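 also: 0% = DMSO wells given NPY plus isoproterenol and 100% = isoproterenol alone without NPY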
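Test system: HEK293 cells co-expressing NPY Y1 receptor and cyclic-nucleotide gated channel; Also added: NPY (25 nM), isoproterenol (1 µM), Ro 20-1724 (25 µM); Compound dosing: one concentration, 3.6 µM, in 0.4% DMSO; Timing: dye 3 h, compound 60 min room temperature, stimulation 45 min; Technique: Membrane-potential fluorescent dye readout.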
S1P4 agonist: human S1P4 receptor agonism | S1P4-expressing cell line, agonist reporter assay | O95977 | 220,000 compounds, 0.35% hits | AID 1509 | activation, % at 4.98 µM; in the data active = activation above about 11%;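 also: 0% = DMSO vehicle and 100% = reference agonist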
S1P4 agonist cf: human S1P4 agonism, confirmation; S1P4 agonist cell-based reporter assay; activation, % at 4.98 µM; AID 1523; 740 compounds, 7% hits; shares compounds with S1P4 agonist; in the data active = activation above about 12%;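 also: 0% = vehicle and 100% = full reference agonist response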
S1P1 ag: activates human S1P1, counter-screen for S1P4 agonists | activation, % at 4.98 µM | 740 compounds, 4% hits | AID 1563 | S1P1 agonist cell-based assay, activation | shares compounds with S1P4 agonist; in the data active = activation above about 21%;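 also: 0% = vehicle wells and 100% = reference agonist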
Target sequence (P21453 whole entry, looked up): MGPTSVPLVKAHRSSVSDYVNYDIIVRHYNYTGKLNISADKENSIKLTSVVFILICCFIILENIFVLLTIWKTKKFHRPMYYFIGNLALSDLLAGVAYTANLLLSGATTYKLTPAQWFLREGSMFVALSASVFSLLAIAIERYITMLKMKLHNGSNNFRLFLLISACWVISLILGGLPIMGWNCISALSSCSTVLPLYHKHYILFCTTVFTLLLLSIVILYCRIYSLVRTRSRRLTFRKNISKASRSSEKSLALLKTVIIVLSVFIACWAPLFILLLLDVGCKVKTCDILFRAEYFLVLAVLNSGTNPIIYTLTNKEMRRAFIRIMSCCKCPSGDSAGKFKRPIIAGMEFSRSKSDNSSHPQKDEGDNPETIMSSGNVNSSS
* = called active by the depositor; / = no result given. Only some compounds are listed: those with a hit (about 2.4% of all), similar ones and a draw of the others.

SMILES | NPY1 pot ag | NPY Y2 blocker | NPY-Y2 PAM-ag | S1P4 antagonist | NPY Y1 blocker | S1P4 agonist | S1P4 agonist cf | S1P1 ag
C=CCN1C(=O)C(Cc2cccc(C)c2)SC1=Nc1ccc(C(=O)O)cc1 (configuration not stated) | 12.8 | 0.7 | 1.1 | -17.0 | -3.0 | -0.4 | / | /
CCOC(=O)C(=O)Nc1nccs1 | 16.9 | / | -6.3 | -10.6 | -1.7 | 1.1 | / | /
CNS(=O)(=O)c1ccc(OC)c(-c2nnc3c4ccccc4c(C)nn23)c1 | -5.6 | 3.9 | -21.4 | -8.5 | 6.2 | 4.6 | / | /
CC(=O)Nc1ccc(C(=O)N/N=C/c2ccccc2OCc2ccccc2)cc1 | -6.5 | / | -21.1 | 3.5 | 1.5 | 18.6* | -1.5 | -4.2
COc1ccc([N+](=O)[O-])cc1NC(=O)Cc1ccc(Cl)cc1 | 0.2 | 0.4 | 3.2 | -5.6 | 3.0 | 14.6* | -0.8 | -7.9
COc1ccccc1N=c1oc2cc(O)ccc2cc1C(=O)NCC1CCCO1 (configuration not stated) | -18.5 | 20.8* | 0.4 | -35.4 | 24.2* | 38.0* | 0.8 | 1.8
CCn1nc(C)c(CN2CCN(Cc3ccsc3)C(CCO)C2)c1C (configuration not stated) | 6.0 | / | -24.5 | -6.6 | 8.1 | 0.8 | / | /
COc1ccc(CCC(=O)N2CCCSC2=Nc2ccc(C(C)=O)cc2)cc1 | -44.2 | 1.6 | -3.9 | -5.3 | 12.0 | 23.5* | 1.0 | -0.6
COc1ccc2cc(OC)c(C(=O)N3CCOCC3)cc2c1 | 8.1 | / | 15.6 | -11.0 | -0.2 | 14.4* | 0.1 | 0.7
O=C(CSc1cccc(C(F)(F)F)c1)Nc1cc(S(=O)(=O)N2CCCC2)ccc1Cl | 9.3 | 5.0 | 3.0 | -19.5 | 3.3 | 0.2 | / | /
CCOC(=O)/C=c1\s/c(=C(\C#N)C(=O)OCC)n(-c2ccccc2)c1=O | 18.5 | -0.3 | -14.8 | -1.6 | -5.7 | 159.9* | -2.4 | -5.6
CN1Cc2c(N)cccc2C(c2ccccc2)C1 (configuration not stated) | -3.8 | 4.5 | 10.5 | -28.3 | 6.3 | 1.5 | / | /
COc1cccc(C2CC(c3cccs3)=NN2C(=S)Nc2ccccc2)c1OC (configuration not stated) | -6.3 | -3.0 | -9.1 | 8.6 | -1.6 | -2.6 | / | /
OCCNCCOc1ccccc1F | -23.5 | 2.8 | -3.8 | -0.1 | 6.4 | -1.5 | / | /
COc1ccccc1Nc1ccc(N)cc1 | 13.0 | / | 17.4 | -12.7 | -0.5 | 12.8* | -1.7 | 1.7
Cc1nc(Cl)c2c(n1)NC1=C(O2)C(=O)CCC1 | 0.9 | 0.8 | -1.1 | -3.4 | -1.4 | 14.2* | -1.9 | 3.8
CCOC(=O)CC1Sc2ccccc2NC1=S (configuration not stated) | -14.2 | / | 5.6 | 12.5 | / | 63.4* | -0.8 | -0.8
COc1cc(C)nc(Nc2nc(C)c(C(C)=O)s2)n1 | -11.4 | 0.6 | 1.2 | -15.7 | -2.4 | 12.4* | -2.8 | -0.1
Oc1ccccc1-c1cc(-c2ccco2)[nH]n1 | 12.0 | -0.5 | -0.6 | -3.4 | -5.8 | 2.3 | / | /
COc1ccccc1C(=O)N/C(=C\c1ccc(Br)cc1)C(=O)NCCO | -9.1 | 2.8 | 2.7 | -16.9 | -2.6 | 0.1 | / | /
CCCC(=O)OCCNc1cc(Sc2nccn2C)c2nonc2c1[N+](=O)[O-] | -19.7 | 11.2 | -2.8 | -16.4 | -1.3 | 0.5 | / | /
NNC(=S)Nc1cccc(Cl)c1 | 14.5 | / | -21.1 | -1.8 | / | 0.0 | / | /
COc1ccc(O)c(-c2cc(-c3ccccc3[N+](=O)[O-])[nH]n2)c1 | 30.9 | -6.5 | 18.5 | -4.5 | -11.5 | 1.0 | / | /
Cc1ccccc1N=C1c2ccccc2C(=O)C1[N+](=O)[O-] (configuration not stated) | 6.6 | / | -1.4 | -4.1 | -1.0 | 2.4 | / | /
COc1ccc(-c2nnn(CC(=O)N(CCO)C(C(=O)NC3CCCC3)c3ccncc3)n2)cc1 (configuration not stated) | 4.4 | / | 4.5 | -22.9 | 0.1 | 76.1* | -1.8 | -4.0
SMILES | NPY1 pot ag | NPY Y2 blocker | NPY-Y2 PAM-ag | S1P4 antagonist | NPY Y1 blocker | S1P4 agonist | S1P4 agonist cf | S1P1 ag
Cc1ccc(Cn2nc(C)c(NC(=O)c3cc(-c4ccc5c(c4)OCO5)on3)c2C)cc1 | 3.5 | 0.1 | 7.5 | 4.1 | -5.8 | 19.2* | -1.9 | 0.1
CCCCC(=O)NC(Nc1ccc(C)cn1)(C(=O)OCC)C(F)(F)F (configuration not stated) | -7.1 | 2.2 | -2.8 | -5.7 | -0.7 | 17.7* | -1.4 | -3.8
CC(C)(C)NC(=O)CON=C1c2ccccc2-c2ccccc21 | -0.6 | 7.9 | -3.8 | -15.8 | 9.7 | 0.3 | / | /
CC(=O)c1sc(=S)n(-c2ccc(Cl)cc2)c1C | 13.0 | / | 11.0 | -16.7 | 0.2 | 1.5 | / | /
CCOC(=O)N1CCN(C(=O)/C(=C/c2cccc3ccccc23)NC(=O)c2ccc(OC)c(OC)c2)CC1 | -15.9 | 5.2 | 3.6 | 5.1 | 2.7 | 0.6 | / | /
O=S(=O)(c1ccc(-c2cn3ccccc3n2)cc1)N1CCOCC1 | -9.3 | 7.7 | -7.1 | -5.6 | 13.1 | 67.9* | -1.6 | 3.0
CC(C)c1cc(C(=O)OCC(=O)NC(=O)NCc2ccco2)c(O)c(C(C)C)c1 | -7.7 | / | -6.2 | -4.4 | 4.9 | 43.6* | 36.0* | 0.9
Cc1ccc(CNc2oc(-c3ccco3)nc2C#N)cc1 | -31.5 | 4.3 | -10.9 | -6.2 | 1.4 | -1.0 | / | /
O=C(Nc1nnc(C2CC2)s1)c1ccc(S(=O)(=O)c2ccccc2)cc1 | -3.3 | 4.4 | -0.8 | -13.8 | -0.6 | 14.1* | -1.7 | 0.9
CS(=O)(=O)N1CCc2cc(C(=O)N3CCOCC3)ccc21 | 16.7 | -0.5 | -5.4 | 1.6 | -0.7 | 26.9* | -1.6 | -3.5
COc1ccc(C2=NN(C(=O)CN3CCCC3)C(c3ccc(OC)cc3)C2)cc1 (configuration not stated) | -28.7 | / | -9.8 | 11.7 | / | 39.5* | -1.8 | -7.9
CCOCCCNC(=O)c1cc(Sc2nnc(C)s2)nc2ccccc12 | -9.0 | / | -6.3 | 8.7 | / | -1.7 | / | /
N#CC1=C(N)Oc2n[nH]c(-c3cccs3)c2C1c1ccncc1 (configuration not stated) | 15.0 | / | -7.5 | 1.6 | 6.7 | -1.7 | / | /
O=C(/C(=N\Nc1ccc(Br)cc1)Sc1nnnn1-c1ccccc1)c1ccccc1 | -9.1 | 0.6 | 5.5 | -11.3 | -2.2 | 0.6 | / | /
CCOC(=O)c1cc2c(=O)n3ccccc3nc2n(CCOC)c1=NC(=O)c1ccncc1 | -3.1 | -1.0 | 2.5 | -14.1 | 0.8 | 18.0* | -0.2 | -3.4
COc1cccc(-c2cc(C(=O)O)no2)c1 | -4.1 | 3.3 | 3.7 | -0.9 | 3.2 | 2.9 | / | /
CC(Nc1ccc2c(c1)OCCO2)C(=O)N1c2ccccc2CC1C (configuration not stated) | 26.1 | / | 23.1 | -7.7 | 7.0 | 15.5* | 29.3* | -1.3
CN(Cc1ccccc1)c1nnc(N)s1 | 2.6 | 0.7 | 10.5 | -10.1 | -3.2 | 13.4* | -0.9 | -7.9
Cc1ccc(NC(=S)N=Nc2c(O)n(C)c3ccc(S(=O)(=O)N4CCOCC4)cc23)cc1C | 12.0 | 2.0 | 8.3 | 6.2 | -1.1 | 0.3 | / | /
